# Source: PubChem BioAssay
# This is a sample that favours compounds with a hit; in the whole collection about 3.4% have one here.
# CHRM1 agonist – human M1 muscarinic receptor agonists, primary screen, Fluo-8 calcium fluorescence, CHO-K1 cells, HTS. CHO-K1 hM1, agonist mode; 0% DMSO, 100% acetylcholine EC100. 360,000 compounds, 0.33% hits. activation, % at 3 µM;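 active means activation above the run's mean compound activation plus 3 SD, cut at about 16% in these data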;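 further: peak over basal fluorescence ratio within a 140 s kinetic read after compound addition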
# TAAR1 antag – human TAAR1 antagonists, primary screen, Fluo-8 calcium fluorescence, CHO RD-HGA16 cells; inhibition, % at 3 µM; 360,000 compounds, 1.5% hits; antagonist;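 active means inhibition above a per-plate cutoff, the mean inhibition of test compounds on that plate plus 3 SD, cut at about 49% in these data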;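 further: 0% = DMSO plus EC80 beta-PEA response and 100% = DMSO alone without agonist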
# Target sequence (Q96RJ0 whole entry, looked up): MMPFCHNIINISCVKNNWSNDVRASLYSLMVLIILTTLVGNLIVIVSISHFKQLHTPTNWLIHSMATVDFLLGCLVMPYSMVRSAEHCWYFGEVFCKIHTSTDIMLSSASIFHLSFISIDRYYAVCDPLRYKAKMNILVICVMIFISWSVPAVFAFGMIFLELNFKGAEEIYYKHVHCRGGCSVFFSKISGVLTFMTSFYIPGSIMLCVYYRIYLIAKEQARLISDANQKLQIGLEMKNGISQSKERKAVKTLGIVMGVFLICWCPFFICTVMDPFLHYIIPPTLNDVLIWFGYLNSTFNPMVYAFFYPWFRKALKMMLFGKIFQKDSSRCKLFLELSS
#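 Test system: RD-HGA16 CHO cells with stable hTAAR1 and Gα16 / Probe or stimulus: EC80 β-phenethylamine stimulus / Times: seeding 17-24 h prior, 75-min 37 °C, 30-min RT dye loading / Detection: Fluo-8 calcium-sensitive fluorescence / Read-out basis: % inhibition scaled between DMSO and EC80 PEA controls / Repeats: singlicate, one well per test compound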
# TAAR1 agonist – human TAAR1 agonists, primary screen, Fluo-8 calcium fluorescence, CHO RD-HGA16 cells | AID 624467, 2012 | activation, % at 3 µM | 360,000 compounds, 0.99% hits | vehicle wells 0%, saturating PEA agonist 100% | Trace amine-associated receptor 1 (Homo sapiens), Q96RJ0;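 active means activation above the mean activation of all test compounds in the run plus 3 SD, cut at about 38% in these data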
#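 Test system: RD-HGA16 (CHO) cells co-expressing Gα16 and hTAAR1 / Benchmarks: DMSO vehicle as 0%, PEA at EC100 as 100% / Repeats: no replicates (n 1) / Measure: % activation from peak over basal fluorescence ratio, DMSO-to-PEA scaled / Timing: 17-24 h plating, Fluo-8 75 min 37 °C, 30 min RT / Technique: kinetic Fluo-8 calcium fluorescence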
# M1 PAM – human M1 muscarinic receptor positive allosteric modulators, primary screen, CHO-K1 cells, Fluo-8 calcium fluorescence, 1536-well; CHO-K1 hM1, ACh EC20; 0% = ACh EC20, 100% = maximal ACh; activation, % at 3 µM; 360,000 compounds, 0.088% hits; in the data active means activation above about 19%, passing the limit was not always enough
# M1 antag – human M1 muscarinic receptor antagonists, primary screen, CHO-K1 cells, Fluo-8 calcium fluorescence, 1536-well | Muscarinic acetylcholine receptor M1 (Homo sapiens), P11229 | CHO-K1 hM1, ACh EC80 antagonist | inhibition, % at 3 µM | 360,000 compounds, 1.3% hits | AID 588852, 2011;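 active means percent inhibition above its own plate's cutoff, namely the mean of that plate's compound wells plus 3 SD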;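 further: peak over basal fluorescence ratio during 140 s after agonist addition; 0% = ACh EC80 plus DMSO and 100% = DMSO alone without agonist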
# TAAR1 nonsel count – nonselective antagonists in TAAR1 counter-screen cells, counter-screen for hTAAR1 antagonist project, cell-based, fluorescence, calcium | inhibition, % at 3 µM | 2,400 compounds, 77% hits | counterscreen cell line, antagonist mode | shares compounds with TAAR1 antag; in the data active means inhibition above about 22%;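 further: CHO-Ga16 host cells stimulated with ATP at an EC80 level; 0% = agonist EC80 plus vehicle and 100% = vehicle without agonist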
# TAAR1 ant conf – human TAAR1 antagonists, retest of hits, confirmation, cell-based, fluorescence; shares compounds with TAAR1 antag; TAAR1-expressing cells, fluorescence antagonist read-out; inhibition, % at 3 µM; 2,400 compounds, 40% hits; AID 651785, 2012; in the data active means inhibition above about 49%;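 further: CHO-Ga16 host cells challenged with agonist PEA near its EC80; 0% = agonist at EC80 plus vehicle and 100% = vehicle with no agonist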
# Ga16 nonsel ag – calcium activation in Ga16-expressing cells, counter-screen for TAAR1 antagonist project, cell-based, fluorescence; AID 651953, 2012; shares compounds with TAAR1 antag; 2,400 compounds, 18% hits; agonist counterscreen; activation, % at 3 µM; in the data active means activation above about 12%;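 further: 0% = vehicle wells and 100% = saturating stimulus response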
# TAAR1 ag counter – TAAR1 activation by candidate antagonists – cell-based, fluorescence, counter-screen for TAAR1 antagonist project; shares compounds with TAAR1 antag; hTAAR1 cell line, agonist mode; activation, % at 3 µM; 2,400 compounds, 2% hits; AID 651955, 2012; in the data active means activation above about 37%;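 further: CHO cells stably expressing TAAR1 with calcium dye readout; 0% = DMSO vehicle and 100% = full agonist response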
# * hit, by the source's call; . = no result shown.
SMILES,CHRM1 agonist,TAAR1 antag,TAAR1 agonist,M1 PAM,M1 antag,TAAR1 nonsel count,TAAR1 ant conf,Ga16 nonsel ag,TAAR1 ag counter
CCCCNCc1cc2ccccc2o1,-3,103*,2,14,-16,-2,-1,7,18
Cc1cc(C)n2c(Nc3ccc4c(c3)OCCO4)c(CCc3ccccc3)nc2n1,.,-39,-1,.,.,.,.,.,.
COC(=O)N1C[C@H](O)[C@H](O)C[C@@H]1c1ccccc1Br,.,8,1,.,.,.,.,.,.
CCc1nc2c(OCc3cccc(OC)c3)cccn2c1N(C)C(=O)c1ccc(OC)cc1,-8,-5,0,-4,-4,.,.,.,.
COc1ccc(NC(=S)N2CCC(C(=O)c3ccc(Cl)cc3)CC2)cc1,-1,9,0,1,-5,.,.,.,.
C/C(=N\Nc1cc(C)nc(-c2ccccc2O)n1)c1ccccc1O,-4,59*,6,3,-3,30*,43,7,3
COc1cccc(NS(=O)(=O)c2cc(C)sc2C)c1,0,4,10,3,-21,.,.,.,.
COc1ccccc1S(=O)(=O)Cc1ccc(C(=O)N2CCN(c3cccc(Cl)c3)CC2)o1,1,65*,25,-4,16,40*,61*,13*,12
COCC(=O)Nc1ncc(S(=O)(=O)c2ccc([N+](=O)[O-])cc2)s1,0,7,2,4,0,.,.,.,.
COc1cccc(OC)c1OCCCCN1CCCC1,-4,2,-1,7,-10,.,.,.,.
O=C(Nc1ccccc1)NC1CCCCCCC1,-3,-3,1,6,-6,.,.,.,.
CC1(c2nnnn2-c2ccc3c(c2)OCCO3)CCC(=O)N1CCc1ccccc1F (stereo unspecified),.,-16,3,.,.,.,.,.,.
COc1ccc(C(=O)NCC2OCCc3ccccc32)cc1OC (stereo unspecified),2,2,6,11,-7,.,.,.,.
Cc1ccc(Cl)cc1NC(=O)Nn1cnnc1,-1,62*,1,7,-8,2,-1,0,0
C#CCOc1ccccc1/C=N/NC(=O)c1ccccc1OCc1ccccc1,-5,56*,0,-15,27,16,36,3,4
S=C(NC1CCCCC1)N(CCc1nc2ccccc2[nH]1)C1CCCC1,-1,54*,10,-5,12,28*,37,6,1
COC(=O)C1=C(C)N(C)C(=NCc2cc(OC)c(OC)c(OC)c2)NC1c1cccc(F)c1 (stereo unspecified),.,1,0,.,.,.,.,.,.
Cc1nn(CCc2nn[nH]n2)c2nc(-c3ccc(Br)cc3)cc(C(F)(F)F)c12,3,71*,2,11,-17,16,33,2,-4
O=C(CC1SC(=O)N(c2ccccc2)C1=O)Nc1cccc2ccccc12 (stereo unspecified),-1,-6,0,5,-2,.,.,.,.
C#CCN1C(=O)[C@]2(OCCC=C[C@H]2C)c2ccccc21,.,3,0,.,.,.,.,.,.
COc1ccc(C2=NOC(Cn3nc(C(=O)NCc4ccccc4OC)cc3-c3ccccc3)C2)cc1 (stereo unspecified),-1,68*,16,-13,30,33*,53*,10,6
Cc1cccc(C(C#N)c2nc3ccccc3nc2C(F)(F)F)c1 (stereo unspecified),-5,80*,-1,-11,-4,5,83*,0,6
CN(C)CCCNC(=O)/C(=N\O)c1ccccc1,-3,-6,0,10,-9,.,.,.,.
Cc1cc2cc(CCNC(=O)C(=O)c3c[nH]c4ccccc34)c(=O)[nH]c2cc1C,1,65*,19,-7,22,30*,45,9,7
COc1ccc(C2=NOC(Cn3nc(-c4ccccc4)cc3C(=O)NCc3ccc(C)cc3)C2)cc1 (stereo unspecified),-4,24,4,7,-2,.,.,.,.
SMILES,CHRM1 agonist,TAAR1 antag,TAAR1 agonist,M1 PAM,M1 antag,TAAR1 nonsel count,TAAR1 ant conf,Ga16 nonsel ag,TAAR1 ag counter
COc1cc(/C=N/Nc2nc(-c3ccc(S(=O)(=O)N(C)C)cc3)cs2)ccc1O,0,69*,17,-4,17,30*,43,11,13
C=CCNC(=O)/C(=C\C=C\c1ccccc1)NC(=O)c1ccccc1Cl,-1,62*,13,-12,6,25*,36,6,7
O=C(NC1CCCC1)N[C@@H]1CC[C@@H](CC(=O)N2CCOCC2)O[C@@H]1CO,.,-7,1,.,.,.,.,.,.
CCN1C(=O)c2cccc3c(S(=O)(=O)N(C(=O)c4ccncc4)c4ccc(OC)cc4)ccc1c23,-7,66*,13,-6,7,31*,43,6,4
Cc1ccc(-c2[nH]c3ccccc3c2C(C[N+](=O)[O-])c2ccco2)cc1 (stereo unspecified),-5,63*,15,-3,-4,2,24,3,1
COc1ccc(S(=O)(=O)N2CCOCC2)cc1NC(=O)C1COc2ccccc2O1 (stereo unspecified),0,59*,11,3,0,26*,38,6,4
Cc1c(Cl)cnc(NC(=O)COC(=O)c2ccncc2)c1Cl,-4,101*,-3,1,-4,2,-1,0,-1
